A short description of assay [1]: Her2 expression decrease, cell viability multiplex – SKBR3 breast tumor cells, AlphaScreen, ATP viability, primary screen (AID 461;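 active = Her2 level under about 52% in both replicate screens, with viability over 70% of control, limit read from the data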;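 for Her2 level: lower value means less Her2 protein in the cells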;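 for viability: percent of carrier control wells set as 100% viability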). The note with it: SKBR3 Her2 protein level, 18-24 h, measured here: SKBR3 viability, ATP luminescence, at 10 µM. (In general: Alpha assays give light when donor and acceptor beads are brought close together.)
For assay [2], the target named is Receptor tyrosine-protein kinase erbB-2 (Homo sapiens) (UniProt P04626). The description is as above. As to conditions: 18-24 h, at 10 µM, stronger effect = lower value.
A short description of assay [3]: reduced viability of SK-BR-3 breast cancer cells – cell-based, 24 h, human, pilot screen (AID 572;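 active = viability at or below 10% of carrier control in both of two separate runs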;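 note: compound exposure lasted between 18 and 24 h rather than exactly 24 h; 100% = carrier-treated control wells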). As to conditions: SK-BR-3 viability, CellTiter-Glo luminescence, at 10 µM, stronger effect = lower value.
Assay [4] can be described thus: HUVEC growth inhibition – cell-based, human, primary screen (AID 575;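 active = viability at or below 30% in both replicate assays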;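 note: 100% = median of untreated cell wells with 0.1% DMSO on each plate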). As to conditions: HUVEC proliferation, CellTiter-Glo luminescence, 72 h; at 10 µM; stronger effect = lower value. The method in brief: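 material = primary HUVEC, no more than 12 passages | input = 1250 cells per well | controls = vehicle and MePR control wells | measured by = CTG luminescence | times = 72 h compound incubation | format = collagen-coated 384-well format | read-out = % viability vs DMSO wells | doses = single 10 µM dose, 0.1% DMSO, from 5x medium stock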
(ATP-based viability assays read luminescence as a measure of living cells.)

Assay [5] in a line: H69AR cell proliferation blockers – human, duplicate replicates, primary screen (AID 580).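 Note: 100% = mean luminescence of untreated wells and 0% = no signal.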 As to conditions: H69AR lung tumor cells viability, ATP luminescence, 72 h; at 10 µM; stronger effect = lower value.
The nature of assay [6]: MRP1 drug-resistance reversers in H69AR cells – cell-based, doxorubicin co-treatment, pilot screen (AID 601;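 active = viability loss from added drug above about 55%, and viability with drug at most 40%, in both replicates, limit read from the data, passing the limit was not always enough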). As to conditions: CellTiter-Glo, 72 h, at 10 µM; for differential viability (reversal): stronger effect = higher value.
Assay [7] in a line: yeast transport mutant growth inhibition pilot in 384-well plates, post-Golgi transport modulator project (AID 636; in the data active = inhibition above about 31%). As to conditions: absorbance 615 nm, about 18 h, stronger effect = higher value.
The nature of assay [8]: growth suppression of yeast trafficking mutant, preliminary HTS, modulators of trafficking downstream of Golgi apparatus project, 1536-format plate, OD 615 nm (AID 637; in the data active = inhibition above about 30%). As to conditions: yeast transport mutant growth, absorbance 615 nm, 18 h; stronger effect = higher value.
Where [9] appears, read: H69AR cells + 2 uM doxorubicin, measured here: viability with 2 uM doxorubicin, stronger effect = lower value.
Where [10] appears, read: H69AR cells, compound alone cytotoxicity.

Structures are written as SMILES. The source made the active and inactive calls.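 Rule for the calls, unless noted: active = viability at or under a set limit in both replicates, limit being median viability minus 3 SD (cut at about 48% in these data, passing the limit was not always enough); inconclusive = at or under the limit in just one replicate; inactive = at or above the limit in both replicates.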

Receptor tyrosine-protein kinase erbB-2 (Homo sapiens), sequence (P04626 whole entry, looked up): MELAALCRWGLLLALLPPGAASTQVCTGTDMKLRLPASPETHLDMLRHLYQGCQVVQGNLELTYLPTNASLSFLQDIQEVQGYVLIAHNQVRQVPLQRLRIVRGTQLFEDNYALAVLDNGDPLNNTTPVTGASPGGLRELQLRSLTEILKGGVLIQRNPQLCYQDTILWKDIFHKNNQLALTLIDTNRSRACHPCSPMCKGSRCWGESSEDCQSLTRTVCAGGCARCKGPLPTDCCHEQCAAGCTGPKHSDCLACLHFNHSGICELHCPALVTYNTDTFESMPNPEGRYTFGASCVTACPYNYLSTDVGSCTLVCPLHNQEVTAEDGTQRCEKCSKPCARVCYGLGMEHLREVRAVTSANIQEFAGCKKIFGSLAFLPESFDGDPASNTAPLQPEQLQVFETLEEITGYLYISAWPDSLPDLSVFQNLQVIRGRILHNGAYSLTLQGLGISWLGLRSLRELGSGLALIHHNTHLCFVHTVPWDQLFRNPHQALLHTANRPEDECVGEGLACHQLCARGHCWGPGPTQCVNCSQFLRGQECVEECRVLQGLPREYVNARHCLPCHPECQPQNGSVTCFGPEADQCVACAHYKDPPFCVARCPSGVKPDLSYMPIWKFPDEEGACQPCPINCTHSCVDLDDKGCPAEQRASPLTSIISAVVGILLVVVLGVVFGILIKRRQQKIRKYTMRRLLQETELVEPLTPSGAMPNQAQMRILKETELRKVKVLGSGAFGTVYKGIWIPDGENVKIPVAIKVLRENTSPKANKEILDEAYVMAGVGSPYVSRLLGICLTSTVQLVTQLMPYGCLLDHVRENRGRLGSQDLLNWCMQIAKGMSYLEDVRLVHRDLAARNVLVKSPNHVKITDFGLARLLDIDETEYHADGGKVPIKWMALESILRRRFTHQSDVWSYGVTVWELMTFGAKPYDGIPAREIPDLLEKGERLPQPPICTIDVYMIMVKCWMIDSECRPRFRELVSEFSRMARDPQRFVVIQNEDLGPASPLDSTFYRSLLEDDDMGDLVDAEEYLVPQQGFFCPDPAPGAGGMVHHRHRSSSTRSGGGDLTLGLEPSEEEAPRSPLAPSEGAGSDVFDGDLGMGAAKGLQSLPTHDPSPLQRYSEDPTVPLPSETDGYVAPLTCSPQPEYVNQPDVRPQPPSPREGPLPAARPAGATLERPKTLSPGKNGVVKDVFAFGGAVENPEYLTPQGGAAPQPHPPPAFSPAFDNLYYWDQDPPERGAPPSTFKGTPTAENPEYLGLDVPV

The term viability denotes a read-out of living cells in per cent, often relative to untreated cells. The term inhibition denotes the drop in the measured response relative to a control, in per cent. As for `COC(=O)c1ccc(-c2ccc(CNCC(O)c3ccccc3)o2)cc1` (stereo not given), the viability is 111% in assay [1]; 111% (inactive) in assay [3]; 88.8% (inactive) in assay [4]; 101% (inactive) in assay [5]; 92.2% in assay [6] (setting [9]); 101% in assay [6] (setting [10]). Moreover, in assay [2], the Her2 level is 101% (inactive). Further, in assay [6] (H69AR cells + 2 uM doxorubicin), the differential viability (reversal) is 8.78% (inactive). Moreover, the inhibition in assay [7] was -2.03% (inactive); in assay [8], 1.83% (inactive).

With `C=CCn1cnc2c(NCc3ccccc3)ncnc21`, the viability in assay [1] is 85.5%; in assay [3], 85.5% (inactive); in assay [4] it was 96.9% (inactive); in assay [5], 97.1% (inactive); in assay [6] (setting [9]) it was 100%; in assay [6] (setting [10]), 97.1%. In addition, the Her2 level in assay [2] was 94% (inactive). Also, the differential viability (reversal) in assay [6] (H69AR cells + 2 uM doxorubicin) was -3.4% (inactive). In addition, the figures for the inhibition in assay [7] and in assay [8] were 1.71% (inactive) and -7.9% (inactive), respectively.

For the molecule `Cn1cc(CC(=O)Nc2cccc(C#N)c2)c2ccccc21`, the viability in assay [1] was 101%; in assay [3] it was 101% (inactive); in assay [4] it was 97.7% (inactive); in assay [5] it was 104% (inactive); in assay [6] (setting [9]), 91.7%; in assay [6] (setting [10]), 104%. For the same molecule, the Her2 level in assay [2] was 87.5% (inactive). For the same molecule, the differential viability (reversal) in assay [6] (H69AR cells + 2 uM doxorubicin) was 12.6% (inactive). Moreover, the inhibition is -4.61% (inactive) in assay [7] and -2.22% (inactive) in assay [8].

Regarding `CCOCCc1nnc(NC(=O)c2ccc(OC)c(OC)c2)s1`, the viability in assay [1] was 107%; in assay [3] it was 107% (inactive); in assay [4], 62.8% (inactive); in assay [5], 94.4% (inactive); in assay [6] (setting [9]) it was 96.4%; in assay [6] (setting [10]) it was 94.4%. In addition, in assay [2], the Her2 level was 86% (inactive). In addition, the differential viability (reversal) in assay [6] (H69AR cells + 2 uM doxorubicin) was -1.97% (inactive). For the same molecule, the inhibition was -6.4% (inactive) in assay [7] and -3.39% (inactive) in assay [8].

In the case of `CCOC(=O)c1cc(-c2ccco2)nc2c1c(C)nn2CCC#N`, the viability in assay [1] is 96%; in assay [3], 96% (inactive); in assay [4], 98% (inactive); in assay [5], 68.3% (inactive); in assay [6] (setting [9]), 84.5%; in assay [6] (setting [10]) it was 68.3%. Further, the Her2 level in assay [2] is 101% (inactive). In addition, the differential viability (reversal) in assay [6] (H69AR cells + 2 uM doxorubicin) was -16.2% (inactive). Further, the inhibition in assay [7] is 4.05% (inactive); in assay [8], 3.97% (inactive).

In the case of `O=C(COC(=O)c1ccccc1Oc1ccccc1)NC1CCS(=O)(=O)C1` (stereo not given), the viability was 107% in assay [1]; 107% (inactive) in assay [3]; 98.8% (inactive) in assay [4]; 90% (inactive) in assay [5]; 98.6% in assay [6] (setting [9]); 90% in assay [6] (setting [10]). For the same molecule, the Her2 level in assay [2] is 104% (inactive). Also, in assay [6] (H69AR cells + 2 uM doxorubicin), the differential viability (reversal) is -8.6% (inactive). The inhibition in assay [7] was 0.54% (inactive); in assay [8] it was -5.57% (inactive).

For `COc1cccc(OC)c1C(=O)Nc1cccc(C(C)=O)c1`, the viability in assay [1] was 103%; in assay [3] it was 103% (inactive); in assay [4] it was 98.8% (inactive); in assay [5] it was 98.7% (inactive); in assay [6] (setting [9]), 92.2%; in assay [6] (setting [10]), 98.7%. Further, the Her2 level in assay [2] is 99% (inactive). In addition, in assay [6] (H69AR cells + 2 uM doxorubicin), the differential viability (reversal) was 6.47% (inactive). Besides, the inhibition is -6.27% (inactive) in assay [7] and 0.48% (inactive) in assay [8].

In the case of `Cc1cc(C)c(NC(=O)C2CCCN2CCO)c(C)c1` (stereo not given), the viability in assay [1] is 83%; in assay [3], 83% (inactive); in assay [4], 108% (inactive); in assay [5], 86.5% (inactive); in assay [6] (setting [9]) it was 90.3%; in assay [6] (setting [10]), 86.5%. The Her2 level in assay [2] is 135% (inactive). Further, in assay [6] (H69AR cells + 2 uM doxorubicin), the differential viability (reversal) was -3.78% (inactive). Further, the inhibition was 0.79% (inactive) in assay [7] and -8.69% (inactive) in assay [8].

As for `O=C1C2CC=C(Cl)CC2C(=O)N1c1ncn[nH]1` (stereo not given), the viability in assay [1] was 86.5%; in assay [3] it was 86.5% (inactive); in assay [4], 106% (inactive); in assay [5] it was 103% (inactive); in assay [6] (setting [9]), 101%; in assay [6] (setting [10]), 103%. The Her2 level in assay [2] is 96% (inactive). Also, the differential viability (reversal) in assay [6] (H69AR cells + 2 uM doxorubicin) is 2.85% (inactive). Besides, the inhibition in assay [7] is 0.27% (inactive); in assay [8], -5.32% (inactive).

For the molecule `CC1(C)CC(=O)C(CC2=C(O)CC(C)(C)CC2=O)=C(O)C1`, the viability in assay [1] is 95%; in assay [3], 95% (inactive); in assay [4], 94.4% (inactive); in assay [5], 102% (inactive); in assay [6] (setting [9]), 91.8%; in assay [6] (setting [10]), 102%. Besides, the Her2 level in assay [2] was 91% (inactive). Besides, the differential viability (reversal) in assay [6] (H69AR cells + 2 uM doxorubicin) is 10.5% (inactive). Further, the values for the inhibition in assay [7] and in assay [8] were -3.68% (inactive) and -4% (inactive), respectively.

For `CCOC(=O)C1=C(C)NC(SC(C)=O)=NC1c1ccc(OC(C)=O)c(OC)c1` (stereo not given), the viability in assay [1] was 106%; in assay [3], 106% (inactive); in assay [4], 82.9% (inactive); in assay [5] it was 85.3% (inactive); in assay [6] (setting [9]), 94.5%; in assay [6] (setting [10]) it was 85.3%. For the same molecule, the Her2 level in assay [2] was 95.5% (inactive). Besides, in assay [6] (H69AR cells + 2 uM doxorubicin), the differential viability (reversal) was -9.22% (inactive). Moreover, the inhibition in assay [7] was -6.84% (inactive); in assay [8], -6.36% (inactive).

With `Cc1cccc(C2CC(c3ccc(Br)cc3)Nc3nc(N)nn32)c1` (stereo not given), the viability in assay [1] is 92.5%; in assay [3] it was 92.5% (inactive); in assay [4] it was 72.6% (inactive); in assay [5], 87.6% (inactive); in assay [6] (setting [9]), 102%; in assay [6] (setting [10]) it was 87.6%. Besides, the Her2 level in assay [2] is 94% (inactive). In addition, the differential viability (reversal) in assay [6] (H69AR cells + 2 uM doxorubicin) was -14.7% (inactive). For the same molecule, the figures for the inhibition in assay [7] and in assay [8] were -4.4% (inactive) and 2.33% (inactive), respectively.

Take `OC(COc1ccccc1)CN1C2=NCCCN2c2ccccc21` (stereo not given): the viability is 80.5% in assay [1]; 80.5% (inactive) in assay [3]; 97.4% (inactive) in assay [4]; 92.6% (inactive) in assay [5]; 85% in assay [6] (setting [9]); 92.6% in assay [6] (setting [10]). The Her2 level in assay [2] is 79.5% (inactive). Moreover, the differential viability (reversal) in assay [6] (H69AR cells + 2 uM doxorubicin) was 7.67% (inactive). Also, the inhibition in assay [7] is -4.93% (inactive); in assay [8] it was 3.11% (inactive).

Consider `CCOc1cc(C(=O)NCc2ccncc2)cc(OCC)c1OCC`, for which the viability in assay [1] is 117%; in assay [3], 117% (inactive); in assay [4], 94.4% (inactive); in assay [5], 90.7% (inactive); in assay [6] (setting [9]), 87.7%; in assay [6] (setting [10]), 90.7%. Further, in assay [2], the Her2 level is 92% (inactive). In addition, in assay [6] (H69AR cells + 2 uM doxorubicin), the differential viability (reversal) was 2.97% (inactive). The inhibition in assay [7] is -6.27% (inactive); in assay [8], -4.76% (inactive).

As to `CCOc1cc(C2C(C(=O)c3ccccc3)=C(C(=O)OC)Nc3nnnn32)ccc1O` (stereo not given), the viability in assay [1] is 113%; in assay [3], 113% (inactive); in assay [4], 91.6% (inactive); in assay [5], 97.6% (inactive); in assay [6] (setting [9]) it was 81.2%; in assay [6] (setting [10]), 97.6%. The Her2 level in assay [2] is 96% (inactive). The differential viability (reversal) in assay [6] (H69AR cells + 2 uM doxorubicin) was 16.4% (inactive). For the same molecule, the inhibition in assay [7] is -1.84% (inactive); in assay [8], -5.45% (inactive).

`CCOc1ccc(-c2nc(C#N)c(N3CCCCCC3)o2)cc1`: the viability in assay [1] was 138%; in assay [3] it was 138% (inactive); in assay [4], 79.5% (inactive); in assay [5] it was 94.7% (inactive); in assay [6] (setting [9]), 95.2%; in assay [6] (setting [10]), 94.7%. Further, in assay [2], the Her2 level was 82% (inactive). Besides, the differential viability (reversal) in assay [6] (H69AR cells + 2 uM doxorubicin) was -0.54% (inactive). Also, the inhibition in assay [7] was 0.64% (inactive); in assay [8], -0.17% (inactive).

Source of the values: PubChem BioAssay.
